Source: ChEMBL document CHEMBL2331236, “Synthesis and biological evaluation of 1-(2-hydroxy-3-phenyloxypropyl)piperazine derivatives as T-type calcium channel blockers” (Bioorg Med Chem Lett, 2013)
Each block holds one compound with its values, some of them ahead of it.

Legend:
[1] = target: T1, Voltage-dependent T-type calcium channel subunit alpha-1G (Homo sapiens, UniProt O43497); experiment: Inhibition of alpha-1G calcium channel in human HEK293 cells at 10 uM by FDSS6000 fluorescence-based assay
T1 sequence (O43497 whole entry): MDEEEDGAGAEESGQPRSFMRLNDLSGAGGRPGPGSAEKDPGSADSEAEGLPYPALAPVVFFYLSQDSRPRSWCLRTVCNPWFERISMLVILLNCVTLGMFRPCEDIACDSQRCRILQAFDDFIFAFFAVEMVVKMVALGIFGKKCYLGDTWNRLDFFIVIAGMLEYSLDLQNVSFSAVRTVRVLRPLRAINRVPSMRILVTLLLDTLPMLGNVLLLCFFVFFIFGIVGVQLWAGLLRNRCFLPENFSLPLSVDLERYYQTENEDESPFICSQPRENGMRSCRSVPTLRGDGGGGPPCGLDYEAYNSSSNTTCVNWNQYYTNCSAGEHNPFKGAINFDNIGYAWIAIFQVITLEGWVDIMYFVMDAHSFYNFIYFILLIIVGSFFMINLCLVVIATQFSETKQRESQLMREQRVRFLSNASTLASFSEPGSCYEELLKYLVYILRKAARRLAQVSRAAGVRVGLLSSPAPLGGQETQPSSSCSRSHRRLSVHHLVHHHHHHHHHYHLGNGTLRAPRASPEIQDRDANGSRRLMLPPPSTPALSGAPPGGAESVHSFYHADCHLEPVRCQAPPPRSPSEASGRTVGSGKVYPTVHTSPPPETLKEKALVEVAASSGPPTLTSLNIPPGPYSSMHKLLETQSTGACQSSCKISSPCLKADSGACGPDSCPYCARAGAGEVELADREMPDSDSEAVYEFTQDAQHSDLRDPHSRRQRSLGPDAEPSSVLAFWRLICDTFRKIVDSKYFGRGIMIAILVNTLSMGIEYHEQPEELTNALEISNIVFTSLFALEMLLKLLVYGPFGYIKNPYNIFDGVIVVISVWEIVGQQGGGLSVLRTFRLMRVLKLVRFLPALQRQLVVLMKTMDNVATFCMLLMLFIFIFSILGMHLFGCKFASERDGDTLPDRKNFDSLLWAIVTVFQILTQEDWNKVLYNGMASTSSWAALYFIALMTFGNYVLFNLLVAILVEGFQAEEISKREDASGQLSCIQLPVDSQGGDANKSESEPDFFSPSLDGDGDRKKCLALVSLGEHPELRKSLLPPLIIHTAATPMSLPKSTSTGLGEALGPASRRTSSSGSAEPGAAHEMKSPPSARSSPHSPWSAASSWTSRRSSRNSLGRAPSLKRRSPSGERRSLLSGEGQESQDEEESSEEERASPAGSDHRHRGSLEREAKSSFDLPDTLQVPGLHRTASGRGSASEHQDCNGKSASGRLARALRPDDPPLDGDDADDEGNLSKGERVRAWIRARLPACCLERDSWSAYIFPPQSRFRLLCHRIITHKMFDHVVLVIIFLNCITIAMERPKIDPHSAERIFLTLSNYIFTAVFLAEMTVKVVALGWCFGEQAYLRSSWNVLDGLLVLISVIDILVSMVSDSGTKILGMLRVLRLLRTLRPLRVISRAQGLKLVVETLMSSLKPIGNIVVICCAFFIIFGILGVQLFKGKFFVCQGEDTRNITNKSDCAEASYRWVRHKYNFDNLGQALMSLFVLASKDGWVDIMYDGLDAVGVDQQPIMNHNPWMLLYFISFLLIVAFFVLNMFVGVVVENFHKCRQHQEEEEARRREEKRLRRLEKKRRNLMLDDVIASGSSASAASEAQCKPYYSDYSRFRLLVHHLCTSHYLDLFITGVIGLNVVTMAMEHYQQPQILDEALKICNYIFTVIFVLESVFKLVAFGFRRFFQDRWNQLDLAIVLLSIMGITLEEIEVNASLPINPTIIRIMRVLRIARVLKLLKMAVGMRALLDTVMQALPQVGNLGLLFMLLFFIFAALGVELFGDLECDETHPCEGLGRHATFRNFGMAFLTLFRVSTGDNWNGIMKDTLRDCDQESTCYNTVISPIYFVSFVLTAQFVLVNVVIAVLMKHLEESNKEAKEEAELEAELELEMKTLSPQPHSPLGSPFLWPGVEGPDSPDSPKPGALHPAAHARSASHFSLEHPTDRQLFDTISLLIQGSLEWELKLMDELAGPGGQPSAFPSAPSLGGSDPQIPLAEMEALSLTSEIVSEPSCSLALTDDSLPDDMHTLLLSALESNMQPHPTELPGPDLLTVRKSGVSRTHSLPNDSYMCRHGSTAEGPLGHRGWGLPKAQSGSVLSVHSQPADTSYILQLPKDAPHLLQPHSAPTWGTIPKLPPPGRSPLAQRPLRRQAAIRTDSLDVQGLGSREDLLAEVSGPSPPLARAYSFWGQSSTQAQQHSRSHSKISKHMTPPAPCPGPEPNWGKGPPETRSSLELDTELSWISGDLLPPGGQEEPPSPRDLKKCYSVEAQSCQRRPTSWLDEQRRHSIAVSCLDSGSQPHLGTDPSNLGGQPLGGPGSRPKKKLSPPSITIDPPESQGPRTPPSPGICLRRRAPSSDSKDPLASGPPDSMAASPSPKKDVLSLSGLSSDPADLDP

[2] = target: T1, Voltage-dependent T-type calcium channel subunit alpha-1G; experiment: Inhibition of alpha-1G calcium channel in human HEK293 cells by whole-cell patch-clamp method; type: cell-based
Method in brief: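 Whole-cell recordings used α1G T-type channels. Pipette solution (mM): 130 KCl, 11 EGTA, 5 Mg-ATP, 10 HEPES, pH 7.4. Bath (mM): 140 NaCl, 2 CaCl2, 10 HEPES, 10 glucose, pH 7.4. Currents were evoked every 15 s by a 50 ms step from −100 to −30 mV. IC50 for peak-current inhibition came from dose-response curve fitting of raw data.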

[3] = tested on: HEK293; experiment: Selectivity ratio of IC50 for human ERG to IC50 for alpha-1G calcium channel in human HEK293 cells; type: cell-based
[4] = target: Voltage-gated inwardly rectifying potassium channel KCNH2 (Homo sapiens, UniProt Q12809); experiment: Inhibition of human ERG
Chain of Voltage-gated inwardly rectifying potassium channel KCNH2 (Q12809 whole entry): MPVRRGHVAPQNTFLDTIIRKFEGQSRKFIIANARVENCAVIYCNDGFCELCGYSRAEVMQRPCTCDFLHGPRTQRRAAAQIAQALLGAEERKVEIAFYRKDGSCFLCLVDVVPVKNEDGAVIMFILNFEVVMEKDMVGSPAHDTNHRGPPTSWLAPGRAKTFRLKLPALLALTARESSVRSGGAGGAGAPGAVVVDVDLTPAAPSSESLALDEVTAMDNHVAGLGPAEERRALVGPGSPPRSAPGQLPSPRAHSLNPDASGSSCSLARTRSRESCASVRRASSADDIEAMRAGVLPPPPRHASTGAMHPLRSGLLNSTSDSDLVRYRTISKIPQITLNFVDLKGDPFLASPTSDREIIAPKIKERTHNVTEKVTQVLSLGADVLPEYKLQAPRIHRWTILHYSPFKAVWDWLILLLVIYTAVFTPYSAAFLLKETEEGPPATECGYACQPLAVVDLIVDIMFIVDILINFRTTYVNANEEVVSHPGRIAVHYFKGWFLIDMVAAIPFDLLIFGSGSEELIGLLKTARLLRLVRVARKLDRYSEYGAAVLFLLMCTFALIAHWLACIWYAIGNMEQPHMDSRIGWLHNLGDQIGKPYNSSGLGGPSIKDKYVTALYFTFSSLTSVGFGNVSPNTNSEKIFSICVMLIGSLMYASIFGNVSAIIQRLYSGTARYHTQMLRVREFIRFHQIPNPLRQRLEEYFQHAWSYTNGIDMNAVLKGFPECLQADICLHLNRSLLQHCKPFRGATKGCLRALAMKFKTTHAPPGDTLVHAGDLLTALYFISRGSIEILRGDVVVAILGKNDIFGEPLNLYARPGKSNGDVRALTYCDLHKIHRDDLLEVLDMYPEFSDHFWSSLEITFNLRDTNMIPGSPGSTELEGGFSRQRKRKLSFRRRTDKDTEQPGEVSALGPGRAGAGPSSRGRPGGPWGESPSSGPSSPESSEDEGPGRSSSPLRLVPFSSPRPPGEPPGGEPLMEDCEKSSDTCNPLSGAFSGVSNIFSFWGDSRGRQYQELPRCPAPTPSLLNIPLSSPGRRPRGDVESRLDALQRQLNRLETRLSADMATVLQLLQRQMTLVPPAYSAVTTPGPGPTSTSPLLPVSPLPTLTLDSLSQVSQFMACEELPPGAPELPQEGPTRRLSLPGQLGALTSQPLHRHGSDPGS

[5] = Tmax in ICR mouse brain at 10 mg/kg, po; type: ADME, organism-based; set-up: dose 10 mg/kg, route oral
Method in brief: (§1)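 ICR mice were dosed orally at 10 mg/kg, with n = 3 per time point. Plasma and brain concentrations were followed over time. Cmax, Tmax, AUClast, AUC0-∞ and terminal half-life were taken from the concentration–time profiles, and values are means.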

[6] = Cmax in ICR mouse brain at 10 mg/kg, po; type: ADME, organism-based; set-up: dose 10 mg/kg, route oral
Method in brief: as §1

[7] = tested on: Brain; experiment: (§2) AUClast in ICR mouse brain at 10 mg/kg, po; type: ADME, organism-based; set-up: time 0 - last, dose 10 mg/kg, route oral; conditions: in vivo
Method in brief: as §1

[8] = Terminal half life in ICR mouse brain at 10 mg/kg, po; type: ADME, organism-based; set-up: dose 10 mg/kg, route oral; conditions: read-out: beta t1/2
Method in brief: as §1

[9] = Oral bioavailability in ICR mouse at 10 mg/kg; type: ADME, organism-based; conditions: in vivo
[10] = Ratio of AUC in brain to AUC in plasma of ICR mouse at 10 mg/kg, po; type: ADME, organism-based; set-up: dose 10 mg/kg, route oral
Method in brief: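 ICR mice dosed orally at 10 mg/kg; plasma and brain sampled over time (n = 3 per time point). AUC (taken as dose/clearance) computed for each matrix from mean concentration–time profiles; brain-to-plasma ratio reported as AUCbrain/AUCplasma […], from mean values.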

[11] = Tmax in ICR mouse plasma at 10 mg/kg, po; type: ADME, organism-based; set-up: dose 10 mg/kg, route oral
Method in brief: as §1

[12] = Terminal half life in ICR mouse plasma at 10 mg/kg, po; type: ADME, organism-based; set-up: dose 10 mg/kg, route oral; conditions: read-out: beta t1/2
Method in brief: as §1

[13] = Cmax in ICR mouse plasma at 10 mg/kg, po; type: ADME, organism-based; set-up: dose 10 mg/kg, route oral
Method in brief: as §1

[14] = AUClast in ICR mouse plasma at 10 mg/kg, po; type: ADME, organism-based; set-up: time 0 - last, dose 10 mg/kg, route oral
Method in brief: as §1

[15] = AUC (0 to infinity) in ICR mouse plasma at 10 mg/kg, po; type: ADME, organism-based; set-up: time infinity, dose 10 mg/kg, route oral
Method in brief: as §1

[16] = as §2; type: ADME, organism-based; set-up: time 0 - last, dose 10 mg/kg, route oral; conditions: ICR, brain
Method in brief: as §1

[17] = tested on: Brain; experiment: AUC (0 to infinity) in ICR mouse brain at 10 mg/kg, po; type: ADME, organism-based; set-up: dose 10 mg/kg, route oral, time infinity; conditions: in vivo
Method in brief: as §1

SMILES: O[C@@H](COc1ccc(F)cc1)CN1CCN(c2ccc(F)cc2)CC1
- inhibition [1]: 47.5%

SMILES: COc1cccc(N2CCN(C[C@H](O)COc3ccc(Cl)cc3)CC2)c1
- inhibition [1]: 46%

SMILES: COc1cccc(N2CCN(C[C@H](O)COc3ccc(F)cc3)CC2)c1
- inhibition [1]: 44.5%

SMILES: O[C@H](COc1ccc(Cl)cc1)CN1CCN(c2ccccc2F)CC1
- inhibition [1]: 35.9%

SMILES: O[C@@H](COc1ccc(F)cc1)CN1CCN(Cc2ccccc2F)CC1
- inhibition [1]: 23.8%

SMILES: O[C@H](COc1ccc(F)cc1)CN1CCN(Cc2ccccc2F)CC1
- inhibition [1]: 20.3%

SMILES: O[C@@H](COc1ccc(Cl)cc1)CN1CCN(c2ccccc2F)CC1
- inhibition [1]: 46.9%

SMILES: O[C@H](COc1ccc(F)cc1)CN1CCN(c2ccccc2F)CC1
- inhibition [1]: 42%

SMILES: O[C@@H](COc1ccc(F)cc1)CN1CCN(Cc2ccc(Cl)c(Cl)c2)CC1
- Ratio IC50 [3]: 8.7
- IC50 [4]: 0.87 µM
- IC50 [2]: 100 nM
- inhibition [1]: 69.5%

SMILES: COc1ccccc1N1CCN(C[C@@H](O)COc2ccc(F)cc2)CC1
- inhibition [1]: 50.7%

SMILES: O[C@H](COc1ccc(F)cc1)CN1CCN(c2ccc(F)cc2)CC1
- inhibition [1]: 50%

SMILES: COc1cccc(N2CCN(C[C@@H](O)COc3ccc(F)cc3)CC2)c1
- IC50 [2]: 12000 nM
- inhibition [1]: 61.3%

SMILES: COc1ccccc1N1CCN(C[C@@H](O)COc2ccc(C(F)(F)F)cc2)CC1
- Ratio IC50 [3]: 2.21
- IC50 [4]: 3.95 µM
- IC50 [2]: 1790 nM
- inhibition [1]: 56.2%

SMILES: COc1cccc(N2CCN(C[C@@H](O)COc3ccc(Cl)cc3)CC2)c1
- inhibition [1]: 44.6%

SMILES: O[C@@H](COc1ccc(F)cc1)CN1CCN(Cc2c(F)cccc2Cl)CC1
- IC50 [2]: 12300 nM
- inhibition [1]: 56.5%

SMILES: COc1ccccc1N1CCN(C[C@@H](O)COc2ccc(Cl)cc2)CC1
- inhibition [1]: 47.4%

SMILES: O[C@@H](COc1ccc(Cl)cc1)CN1CCN(c2ccc(F)cc2)CC1
- inhibition [1]: 39.7%

SMILES: O[C@H](COc1ccc(Cl)cc1)CN1CCN(c2ccc(F)cc2)CC1
- inhibition [1]: 28.3%

SMILES: O[C@@H](COc1ccc(F)cc1)CN1CCN(c2ccccc2F)CC1
- inhibition [1]: 51.1%

SMILES: O[C@H](COc1ccc(F)cc1)CN1CCN(Cc2c(F)cccc2Cl)CC1
- IC50 [2]: 11400 nM
- inhibition [1]: 62.1%

SMILES: COc1ccccc1N1CCN(C[C@H](O)COc2ccc(F)cc2)CC1
- inhibition [1]: 41%

SMILES: COc1ccccc1N1CCN(C[C@H](O)COc2ccc(Cl)cc2)CC1
- inhibition [1]: 48.8%

SMILES: COc1ccccc1N1CCN(C[C@H](O)COc2ccc(C(F)(F)F)cc2)CC1
- inhibition [1]: 50.8%

The next lines start with results.

- inhibition [1]: 52.2%
SMILES: O[C@H](COc1ccc(Cl)cc1)CN1CCN(Cc2cccc(Cl)c2)CC1

- inhibition [1]: 48.6%
SMILES: O[C@@H](COc1ccc(Cl)cc1)CN1CCN(Cc2ccc(Cl)c(Cl)c2)CC1

- inhibition [1]: 43.4%
SMILES: O[C@H](COc1ccc(C(F)(F)F)cc1)CN1CCN(Cc2cccc(Cl)c2)CC1

- inhibition [1]: 41.2%
SMILES: O[C@H](COc1ccc(Cl)cc1)CN1CCN(Cc2ccc(Cl)c(Cl)c2)CC1

- IC50 [2]: 2580 nM
- inhibition [1]: 65.8%
SMILES: O[C@H](COc1ccc(F)cc1)CN1CCN(Cc2cccc(Cl)c2)CC1

- inhibition [1]: 40.9%
SMILES: O[C@@H](COc1ccc(Cl)cc1)CN1CCN(Cc2c(F)cccc2Cl)CC1

- inhibition [1]: 45.5%
SMILES: O[C@@H](COc1ccc(C(F)(F)F)cc1)CN1CCN(Cc2ccccc2F)CC1

- inhibition [1]: 53.7%
SMILES: O[C@@H](COc1ccc(C(F)(F)F)cc1)CN1CCN(c2ccc(F)cc2)CC1

- IC50 [2]: 4230 nM
- inhibition [1]: 56.6%
SMILES: O[C@H](COc1ccc(C(F)(F)F)cc1)CN1CCN(Cc2ccc(Cl)cc2)CC1

- inhibition [1]: 46%
SMILES: O[C@@H](COc1ccc(Cl)cc1)CN1CCN(Cc2cccc(Cl)c2)CC1

- inhibition [1]: 50.1%
SMILES: O[C@@H](COc1ccc(F)cc1)CN1CCN(Cc2ccc(Cl)cc2)CC1

- inhibition [1]: 48.9%
SMILES: O[C@H](COc1ccc(C(F)(F)F)cc1)CN1CCN(c2ccccc2F)CC1

- inhibition [1]: 44.6%
SMILES: O[C@@H](COc1ccc(C(F)(F)F)cc1)CN1CCN(Cc2c(F)cccc2Cl)CC1

- IC50 [2]: 1560 nM
- inhibition [1]: 65.8%
SMILES: O[C@H](COc1ccc(F)cc1)CN1CCN(Cc2ccc(Cl)cc2)CC1
- Ratio IC50 [3]: 0.87
- IC50 [4]: 1.35 µM

- inhibition [1]: 50.2%
SMILES: O[C@@H](COc1ccc(C(F)(F)F)cc1)CN1CCN(c2ccccc2F)CC1

- inhibition [1]: 35.8%
SMILES: O[C@@H](COc1ccc(Cl)cc1)CN1CCN(Cc2ccccc2F)CC1

- inhibition [1]: 45.6%
SMILES: O[C@H](COc1ccc(C(F)(F)F)cc1)CN1CCN(Cc2ccc(Cl)c(Cl)c2)CC1

- Tmax [5]: 30 min
- Cmax [6]: 870 ng/mL
- AUClast [7]: 119.1 µg·min/g
- half-life [8]: 186 min
- bioavailability [9]: 9.94%
- Kp [10]: 7.63
- Tmax [11]: 15 min
- half-life [12]: 56.5 min
- Cmax [13]: 197 ng/mL
- AUC(0-t) [14]: 260 ng·h/mL
- AUC(0-inf) [15]: 276 ng·h/mL
- IC50 [2]: 760 nM
- inhibition [1]: 55.1%
SMILES: O[C@H](COc1ccc(C(F)(F)F)cc1)CN1CCN(Cc2c(F)cccc2Cl)CC1
- Ratio IC50 [3]: 18.4
- IC50 [4]: 14 µM

- inhibition [1]: 41.5%
SMILES: O[C@H](COc1ccc(Cl)cc1)CN1CCN(Cc2ccccc2F)CC1

- IC50 [2]: 230 nM
- inhibition [1]: 64.2%
SMILES: O[C@H](COc1ccc(F)cc1)CN1CCN(Cc2ccc(Cl)c(Cl)c2)CC1
- Ratio IC50 [3]: 1.26
- IC50 [4]: 0.29 µM

- inhibition [1]: 43.9%
SMILES: COc1cccc(N2CCN(C[C@@H](O)COc3ccc(C(F)(F)F)cc3)CC2)c1

- IC50 [2]: 1420 nM
- inhibition [1]: 54.4%
SMILES: O[C@H](COc1ccc(Cl)cc1)CN1CCN(Cc2c(F)cccc2Cl)CC1
- Ratio IC50 [3]: 1.46
- IC50 [4]: 2.07 µM

- IC50 [2]: 2100 nM
- inhibition [1]: 61.1%
SMILES: O[C@@H](COc1ccc(F)cc1)CN1CCN(Cc2cccc(Cl)c2)CC1

- Tmax [5]: 15 min
- Cmax [6]: 4660 ng/mL
- AUC(0-t) [16]: 8290 ng·h/mL
- half-life [8]: 474 min
- AUC [17]: 686.6 µg·min/g
- bioavailability [9]: 67.2%
- Kp [10]: 3.46
- Tmax [11]: 15 min
- half-life [12]: 102 min
- Cmax [13]: 1570 ng/mL
- AUC(0-t) [14]: 3140 ng·h/mL
- AUC(0-inf) [15]: 3300 ng·h/mL
- IC50 [2]: 480 nM
- inhibition [1]: 68.5%
SMILES: COc1cccc(N2CCN(C[C@H](O)COc3ccc(C(F)(F)F)cc3)CC2)c1
- Ratio IC50 [3]: 8.5
- IC50 [4]: 4.08 µM

- IC50 [2]: 15500 nM
- inhibition [1]: 59.2%
SMILES: O[C@H](COc1ccc(C(F)(F)F)cc1)CN1CCN(c2ccc(F)cc2)CC1

- IC50 [2]: 1080 nM
- inhibition [1]: 56.5%
SMILES: O[C@H](COc1ccc(Cl)cc1)CN1CCN(Cc2ccc(Cl)cc2)CC1

- IC50 [2]: 1270 nM
- inhibition [1]: 38.8%
SMILES: O[C@@H](COc1ccc(C(F)(F)F)cc1)CN1CCN(Cc2ccc(Cl)c(Cl)c2)CC1
- Ratio IC50 [3]: 7.24
- IC50 [4]: 9.2 µM

- inhibition [1]: 48.6%
SMILES: O[C@H](COc1ccc(C(F)(F)F)cc1)CN1CCN(Cc2ccccc2F)CC1

- inhibition [1]: 43.1%
SMILES: O[C@@H](COc1ccc(C(F)(F)F)cc1)CN1CCN(Cc2cccc(Cl)c2)CC1

- inhibition [1]: 42.1%
SMILES: O[C@@H](COc1ccc(Cl)cc1)CN1CCN(Cc2ccc(Cl)cc2)CC1

- inhibition [1]: 61.5%
SMILES: O[C@@H](COc1ccc(C(F)(F)F)cc1)CN1CCN(Cc2ccc(Cl)cc2)CC1
